Results reported in ChEMBL document CHEMBL2169836 (J Med Chem, 2012).

Key:
Cytochrome P450 2D6 = Cytochrome P450 2D6 (Homo sapiens, UniProt P10635); experiment: Inhibition of CYP2D6 in human liver microsomes using 3-[2-(N,N-diethyl-N-methylamino)ethyl]-7- methoxy-4-methylcoumarin as substrate after 45 mins by LC/MS/MS analysis; assay type: ADME, Microsome
[1] = Metabolic stability in rat liver microsomes at 1 uM up to 60 mins by LC/MS/MS analysis relative to hepatic blood flow; assay type: ADME, Microsome; conditions: read-out: Stability
Cytochrome P450 2C9 = Cytochrome P450 2C9 (Homo sapiens, UniProt P11712); experiment: Inhibition of CYP2C9 in human liver microsomes using 7-methoxy-4-(trifluoromethyl)-coumarin as substrate after 45 mins by LC/MS/MS analysis; assay type: ADME, Microsome
Chain of Cytochrome P450 2C9 (P11712 whole entry): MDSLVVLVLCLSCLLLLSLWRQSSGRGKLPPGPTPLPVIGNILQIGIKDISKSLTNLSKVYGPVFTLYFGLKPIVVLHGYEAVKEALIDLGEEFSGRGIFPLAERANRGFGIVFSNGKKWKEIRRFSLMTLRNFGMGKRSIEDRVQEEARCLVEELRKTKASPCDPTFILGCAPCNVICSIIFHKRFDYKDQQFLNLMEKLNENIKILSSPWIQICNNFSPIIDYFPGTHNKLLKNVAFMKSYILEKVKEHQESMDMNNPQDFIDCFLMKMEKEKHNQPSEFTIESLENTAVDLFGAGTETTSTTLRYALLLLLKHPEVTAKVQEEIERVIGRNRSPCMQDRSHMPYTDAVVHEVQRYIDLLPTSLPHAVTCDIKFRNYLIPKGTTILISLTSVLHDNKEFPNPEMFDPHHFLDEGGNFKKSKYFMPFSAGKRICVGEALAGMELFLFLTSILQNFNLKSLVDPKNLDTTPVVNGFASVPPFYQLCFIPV

Cytochrome P450 2C19 = Cytochrome P450 2C19 (Homo sapiens, UniProt P33261); experiment: Inhibition of CYP2C19 in human liver microsomes using 7-ethoxy-3-cyanocoumarin as substrate after 45 mins by LC/MS/MS analysis; assay type: ADME, Microsome
Chain of Cytochrome P450 2C19 (P33261 whole entry): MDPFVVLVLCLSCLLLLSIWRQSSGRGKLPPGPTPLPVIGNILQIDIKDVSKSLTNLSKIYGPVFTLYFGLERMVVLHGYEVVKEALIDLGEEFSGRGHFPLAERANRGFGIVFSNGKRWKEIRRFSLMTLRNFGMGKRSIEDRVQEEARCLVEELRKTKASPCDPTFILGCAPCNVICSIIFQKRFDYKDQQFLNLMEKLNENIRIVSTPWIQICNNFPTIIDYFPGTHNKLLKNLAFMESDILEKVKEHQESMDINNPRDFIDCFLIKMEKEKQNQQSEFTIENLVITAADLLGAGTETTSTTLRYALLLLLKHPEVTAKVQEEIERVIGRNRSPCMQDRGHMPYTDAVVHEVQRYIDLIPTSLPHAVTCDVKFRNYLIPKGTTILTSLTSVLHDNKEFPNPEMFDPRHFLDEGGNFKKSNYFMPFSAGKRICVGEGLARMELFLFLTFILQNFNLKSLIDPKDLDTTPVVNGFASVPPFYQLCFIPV

Cytochrome P450 3A4 = Cytochrome P450 3A4 (Homo sapiens, UniProt P08684); experiment: Inhibition of CYP3A4 in human liver microsomes using 7-benzyloxy-4-(trifluoromethyl)-coumarin as substrate after 30 mins by LC/MS/MS analysis; assay type: ADME, Microsome
Chain of Cytochrome P450 3A4 (P08684 whole entry): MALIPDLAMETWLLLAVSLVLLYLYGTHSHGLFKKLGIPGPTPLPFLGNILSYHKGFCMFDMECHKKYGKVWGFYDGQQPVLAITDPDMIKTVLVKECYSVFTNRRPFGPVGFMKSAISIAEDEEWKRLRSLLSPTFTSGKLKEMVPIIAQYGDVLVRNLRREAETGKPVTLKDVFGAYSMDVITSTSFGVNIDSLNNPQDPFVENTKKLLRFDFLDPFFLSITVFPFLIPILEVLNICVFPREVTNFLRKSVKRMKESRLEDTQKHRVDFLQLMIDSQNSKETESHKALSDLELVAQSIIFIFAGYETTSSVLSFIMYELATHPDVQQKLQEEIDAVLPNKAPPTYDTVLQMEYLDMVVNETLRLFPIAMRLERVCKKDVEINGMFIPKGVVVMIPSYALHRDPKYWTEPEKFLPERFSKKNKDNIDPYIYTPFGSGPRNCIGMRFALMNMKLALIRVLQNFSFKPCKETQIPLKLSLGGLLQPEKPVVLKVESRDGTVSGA

[2] = target: Sodium/hydrogen exchanger 1 (Homo sapiens, UniProt P19634); experiment: Inhibition of NHE1 in human HT-29 cells assessed as intracellular pH change after 30 mins; assay type: cell-based
Chain of Sodium/hydrogen exchanger 1 (P19634 whole entry): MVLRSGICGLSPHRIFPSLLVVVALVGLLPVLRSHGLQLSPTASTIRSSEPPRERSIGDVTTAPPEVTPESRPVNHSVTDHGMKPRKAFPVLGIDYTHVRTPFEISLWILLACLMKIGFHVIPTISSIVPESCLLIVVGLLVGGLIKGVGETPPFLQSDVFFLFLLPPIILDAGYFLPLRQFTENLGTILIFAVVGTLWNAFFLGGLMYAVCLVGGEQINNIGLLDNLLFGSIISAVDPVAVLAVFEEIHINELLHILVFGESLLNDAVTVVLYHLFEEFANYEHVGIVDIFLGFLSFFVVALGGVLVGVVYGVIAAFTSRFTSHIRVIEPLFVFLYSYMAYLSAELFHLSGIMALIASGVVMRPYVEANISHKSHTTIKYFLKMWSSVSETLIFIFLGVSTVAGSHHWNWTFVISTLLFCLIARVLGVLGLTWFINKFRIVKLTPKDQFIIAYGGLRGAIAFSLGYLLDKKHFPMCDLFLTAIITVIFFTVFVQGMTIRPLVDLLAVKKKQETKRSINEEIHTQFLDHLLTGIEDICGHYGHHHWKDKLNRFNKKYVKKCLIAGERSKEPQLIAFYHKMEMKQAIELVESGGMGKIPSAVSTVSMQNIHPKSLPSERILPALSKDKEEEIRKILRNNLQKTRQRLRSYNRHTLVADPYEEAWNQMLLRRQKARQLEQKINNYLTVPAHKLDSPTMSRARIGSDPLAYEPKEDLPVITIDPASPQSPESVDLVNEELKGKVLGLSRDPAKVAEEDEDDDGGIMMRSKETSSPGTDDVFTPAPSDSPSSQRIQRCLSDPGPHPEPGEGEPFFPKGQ

[3] = Permeability of the compound by PAMPA; assay type: ADME; conditions: read-out: permeability
Method in brief: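 Donor buffers were set to pH 5.0, 6.2 and 7.4 with NaOH, and ASB7.4 buffer was used as acceptor. Filters (0.45 pore, 125 μm thick) were lipid-coated. A 10 mM DMSO stock was diluted to 41.7 μM in donor buffer. The sandwich was incubated 4 h without stirring. Reference, donor and acceptor concentrations were read in duplicate by UV plate reader, and ratings were assigned from permeation velocity.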

[4] = Metabolic stability in human liver microsomes at 1 uM up to 60 mins by LC/MS/MS analysis relative to hepatic blood flow; assay type: ADME, Microsome; conditions: read-out: Stability
[5] = Mean resident time in jugular and femoral vein precannulated Sprague-Dawley rat at 1 mg/kg, iv by LC/MS/MS analysis; assay type: ADME, organism-based; set-up: dose 1 mg/kg, route intravenous; conditions: in vivo
Rattus norvegicus = experiment: Clearance in jugular and femoral vein precannulated Sprague-Dawley rat at 1 mg/kg, iv by LC/MS/MS analysis relative to hepatic blood flow; assay type: ADME, organism-based, Liver; set-up: dose 1 mg/kg, route intravenous; conditions: in vivo
[6] = Volume of distribution at steady state in jugular and femoral vein precannulated Sprague-Dawley rat at 1 mg/kg, iv by LC/MS/MS analysis; assay type: ADME, organism-based; set-up: dose 1 mg/kg, route intravenous; conditions: in vivo, read-out: Vdss

Chain of Cytochrome P450 2D6 (P10635 whole entry): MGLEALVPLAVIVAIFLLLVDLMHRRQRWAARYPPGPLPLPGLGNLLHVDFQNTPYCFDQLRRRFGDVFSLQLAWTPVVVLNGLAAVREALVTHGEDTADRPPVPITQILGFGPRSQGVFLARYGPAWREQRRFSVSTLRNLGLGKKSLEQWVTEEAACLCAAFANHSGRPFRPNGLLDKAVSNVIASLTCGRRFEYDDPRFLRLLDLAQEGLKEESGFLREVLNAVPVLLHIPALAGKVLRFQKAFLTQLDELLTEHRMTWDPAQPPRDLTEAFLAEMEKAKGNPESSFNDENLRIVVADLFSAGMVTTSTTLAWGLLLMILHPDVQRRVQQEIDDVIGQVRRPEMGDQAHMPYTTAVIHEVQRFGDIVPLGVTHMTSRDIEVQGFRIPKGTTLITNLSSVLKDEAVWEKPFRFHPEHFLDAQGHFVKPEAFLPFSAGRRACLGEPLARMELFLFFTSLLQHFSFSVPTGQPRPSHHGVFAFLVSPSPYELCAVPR

IC50 (Cytochrome P450 2D6) [µM]	hepatic extraction ratio at 1 h, 1 µM [1]	IC50 (Cytochrome P450 2C9) [µM]	IC50 (Cytochrome P450 2C19) [µM]	IC50 (Cytochrome P450 3A4) [µM]	IC50 [2] [µM]	Papp [3] [×10⁻⁶ cm/s]	hepatic extraction ratio at 1 h, 1 µM [4]	MRT [5] [h]	CL (Rattus norvegicus) [%]	Vd [6] [L/kg]	Compound
10	< 0.06	4	16	> 30	0.061	≥ 2	0.4				N#Cc1ccccc1C(=O)N1CCC(c2ccc(C(=O)NC(=N)N)cc2C(F)(F)F)CC1
					0.385						N=C(N)NC(=O)c1ccc(C2CCN(C(=O)c3cccc(Cl)c3)CC2)c(C(F)(F)F)c1
> 30	< 0.06	13	> 30	> 30	0.018	< 2	0.33				N=C(N)NC(=O)c1ccc(C2CCN(C(=O)c3cccnc3)CC2)c(C(F)(F)F)c1
> 30	0.39	7		0.4	0.028	≥ 2	< 0.11				CC(C)C(=O)N1CCC(c2ccc(C(=O)NC(=N)N)cc2C(F)(F)F)CC1
						≥ 2					CN(C)S(=O)(=O)c1ccc(C(=O)N2CCC(c3ccc(C(=O)NC(=N)N)cc3C(F)(F)F)CC2)cc1
> 30	< 0.056	25	15	3	0.018	< 2	0.23				Cn1cncc1C(=O)N1CCC(c2ccc(C(=O)NC(=N)N)cc2C(F)(F)F)CC1
					4.71						N=C(N)NC(=O)c1ccc(C2CCN(C(=O)c3ccc(-c4ccccc4)cc3)CC2)c(C(F)(F)F)c1
> 30	0.14	> 30	> 30	> 30	0.06	< 2	0.15				CS(=O)(=O)c1cccc(C(=O)N2CCC(c3ccc(C(=O)NC(=N)N)cc3C(F)(F)F)CC2)c1
					0.064						N=C(N)NC(=O)c1ccc(C2CCN(C(=O)C3CCCC3)CC2)c(C(F)(F)F)c1
					0.03	< 2					CNS(=O)(=O)c1ccc(C(=O)N2CCC(c3ccc(C(=O)NC(=N)N)cc3C(F)(F)F)CC2)cc1
> 30	0.46	7	5	> 30	0.068	≥ 2	0.67				N=C(N)NC(=O)c1ccc(C2CCN(C(=O)c3ccccc3)CC2)c(C(F)(F)F)c1
> 30	0.1	29	> 30	> 30	0.019	< 2	0.18				N=C(N)NC(=O)c1ccc(C2CCN(C(=O)c3ccc(O)nc3)CC2)c(C(F)(F)F)c1
					0.047						CC(C)CC(=O)N1CCC(c2ccc(C(=O)NC(=N)N)cc2C(F)(F)F)CC1
					0.132	≥ 2					COc1ccc(C(=O)N2CCC(c3ccc(C(=O)NC(=N)N)cc3C(F)(F)F)CC2)cc1
					0.32						N=C(N)NC(=O)c1ccc(C2CCN(C(=O)c3ccc(C(F)(F)F)cc3)CC2)c(C(F)(F)F)c1
17	< 0.056	6	5	16		≥ 2	< 0.11				N=C(N)NC(=O)c1ccc(C2CCN(C(=O)C3CC3)CC2)c(C(F)(F)F)c1
					0.029						CCCC(=O)N1CCC(c2ccc(C(=O)NC(=N)N)cc2C(F)(F)F)CC1
	0.11				0.021	< 2	0.27				N=C(N)NC(=O)c1ccc(C2CCN(C(=O)c3ccc(O)cc3)CC2)c(C(F)(F)F)c1
> 30		17			0.072	≥ 2		1.5	29	1.8	CC(C)(C)C(=O)N1CCC(c2ccc(C(=O)NC(=N)N)cc2C(F)(F)F)CC1
